PvdQ acylase = P. aeruginosa PvdQ acylase inhibition | hit rate 0.063% among 340,000 | AID 488965 | inhibition, % at 10 µM | purified PvdQ acylase, fluorescence plate reader; in the data active means inhibition above about 30%, passing the limit was not always enough;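 further: 0% = vehicle neutral wells and 100% = reference inhibitor wells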
HKDC1 inh = inhibitors of human hexokinase HKDC1; Q2TB90; recombinant HKDC1, G6PDH/diaphorase resazurin coupled fluorescence; inhibition, % at 20 µM; hit rate 0.16% among 340,000;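 active means inhibition above about 35% when tested at 20 µM, limit read from the data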;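 further: plate controls were DMSO wells with enzyme for no effect and DMSO wells lacking enzyme for full effect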
Target sequence (Q2TB90 whole entry, looked up): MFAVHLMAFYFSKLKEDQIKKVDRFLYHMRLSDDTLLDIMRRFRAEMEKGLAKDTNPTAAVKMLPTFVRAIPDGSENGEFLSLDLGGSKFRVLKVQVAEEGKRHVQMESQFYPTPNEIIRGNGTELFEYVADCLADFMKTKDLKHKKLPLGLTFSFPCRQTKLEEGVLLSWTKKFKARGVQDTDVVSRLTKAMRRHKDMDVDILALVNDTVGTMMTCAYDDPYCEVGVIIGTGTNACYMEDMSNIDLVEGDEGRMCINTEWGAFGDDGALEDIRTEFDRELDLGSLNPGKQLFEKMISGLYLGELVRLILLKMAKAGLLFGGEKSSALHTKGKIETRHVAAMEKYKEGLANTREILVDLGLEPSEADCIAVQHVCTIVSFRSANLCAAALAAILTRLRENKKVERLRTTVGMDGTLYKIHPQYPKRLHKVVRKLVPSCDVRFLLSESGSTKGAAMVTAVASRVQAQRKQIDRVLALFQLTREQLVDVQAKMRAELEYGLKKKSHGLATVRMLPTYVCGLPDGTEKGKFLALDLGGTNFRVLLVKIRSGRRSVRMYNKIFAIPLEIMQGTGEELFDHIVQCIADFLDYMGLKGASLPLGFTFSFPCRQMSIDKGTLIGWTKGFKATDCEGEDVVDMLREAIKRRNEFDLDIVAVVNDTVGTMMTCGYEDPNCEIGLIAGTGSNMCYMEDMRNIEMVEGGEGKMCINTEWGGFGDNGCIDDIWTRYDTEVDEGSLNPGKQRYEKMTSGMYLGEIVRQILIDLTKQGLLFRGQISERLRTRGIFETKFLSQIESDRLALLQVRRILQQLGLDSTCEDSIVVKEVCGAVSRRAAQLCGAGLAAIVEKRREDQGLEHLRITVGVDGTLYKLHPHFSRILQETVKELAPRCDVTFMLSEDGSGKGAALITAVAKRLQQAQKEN
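Material: recombinant HKDC1 hexokinase; Amount: HKDC1 at 5 µg/mL; Medium: Tris pH 8.0 buffer with MgCl2, Tween-20, BSA, BME; Schedule: 90 min reaction incubation at room temperature, dark; Technique: coupled resazurin fluorescence, excitation 525 nm, emission 613 nm.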
ATG4B inh = inhibitors of human ATG4B cysteine protease. Q9Y4P1. ATG4B cleavage of LC3-PLA2, NBD-HPC fluorescence, 1 h. inhibition, % at 8.33 µM. hit rate 0.51% among 340,000. AID 504462; in the data active means inhibition above about 40%
VIM-2 inh = blocks Pseudomonas aeruginosa VIM-2 metallo-beta-lactamase; AID 1527; hit rate 0.89% among 290,000; purified VIM-2, nitrocefin hydrolysis, epi-absorbance fluorescence; inhibition, % at 5.6 µM;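 active means inhibition above the mean of all tested compounds plus 3 SD, cutoff set per screening run, cut at about 7.5% in these data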;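 further: red hydrolysis product quenches plate fluorescence so inhibitors raise well fluorescence; 0% = enzyme with DMSO and 100% = DMSO without enzyme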
beta cell repl = MIN6 beta-cell proliferation induction | MIN6 cells proliferation, ATPlite luminescence, 48 h; cells starved in 0.2% serum; 100% = growth in 10% serum | proliferation, % at 10 µM | hit rate 0.29% among 330,000;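 active means compounds whose signal lies at least 3.5 SD above the mean of all wells on their plate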;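 further: 0% = DMSO-treated cells in low-serum medium and 100% = 10% serum control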
IMP-1 inh = inhibitors of Pseudomonas aeruginosa IMP-1 metallo-beta-lactamase | purified IMP-1, nitrocefin hydrolysis, epi-absorbance fluorescence | inhibition, % at 5.6 µM | hit rate 0.45% among 290,000 | AID 1556;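 active means inhibition above the mean plus 3 SD of all compounds in the same screening run, cut at about 4.5% in these data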;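 further: 0% = IMP-1 with DMSO and 100% = DMSO wells lacking enzyme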
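assay system = purified recombinant IMP-1 metallo-beta-lactamase enzyme | schedule = 15 min preincubation plus 25 min reaction at 25 °C | signal = Epi-absorbance fluorescence, 480 nm excitation, 530 nm emission | read-out basis = percent inhibition from optical density relative to buffer-blank wells | controls = IMP-1 with DMSO as 0%, enzyme-free DMSO as 100%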
Numbers without * were called inactive; . = no result shown. This is a sample that favours compounds with a hit; in the whole collection about 2% have one here.

SMILES | PvdQ acylase | HKDC1 inh | ATG4B inh | VIM-2 inh | beta cell repl | IMP-1 inh
COc1cc(C2C(C#N)=C(N)OC3=C2C(=O)CCC3)c([N+](=O)[O-])cc1OC (stereo not drawn) | 4 | 11 | -1 | 0 | . | 1
CCCCOc1ccc(CN2CCC(O)CC2)cc1 | -16 | 2 | -12 | -3 | -2 | 45*
OCCN(CCO)c1ncnc2c1sc1nc(N3CCOCC3)c3c(c12)CCCC3 | -2 | 15 | -7 | 9.0* | -4 | -3
Cc1cc(C)nc(N(C#N)Cc2cccc([N+](=O)[O-])c2)n1 | 36* | -5 | 1 | 2 | -1 | 0
CCN(CC)c1ccc2nc3ccccc3[n+](CC)c2c1 | -13 | 7 | 8 | 11* | -4 | -9
CC1(C)Cc2c(cnn2-c2ccccc2)C(=O)/C1=N\NC(=O)c1ccccc1N | -2 | 1 | -7 | -2 | -2 | -2
CC1=C(C(=O)Nc2ccc(C)cc2C)C(c2ccc(Cl)cc2)n2nc(C(=O)OC(C)C)nc2N1 (stereo not drawn) | -1 | -11 | -6 | -3 | -1 | -3
O=C1c2ccccc2N2C(=O)c3ccccc3C2N1Cc1ccccc1 (stereo not drawn) | -8 | -7 | 25 | 0 | 4 | -3
Cc1ccc(NC(=O)CCOc2ccccc2C)cc1F | -8 | -5 | 4 | -2 | -3 | -2
COc1cccc(C(=O)N2CCN(Cc3ccccc3Br)CC2)c1 | 3 | -3 | 4 | 1 | -1 | 7.4*
COc1ccc(C2C3=C(N=C4SCC(=O)N42)c2ccccc2CC3)cc1OC (stereo not drawn) | -9 | 8 | -4 | -2 | -3 | 5.9*
c1ccc2c(NCCc3c[nH]c4ccccc34)c3ccccc3nc2c1 | 17 | 0 | -6 | 8.1* | -6 | -3
C=CCn1c(=O)[nH]c2cc(C(=O)N3CC=C(c4ccccc4)CC3)ccc2c1=O | -2 | 2 | 1 | -1 | -2 | -1
Cc1cc2c(=Cc3ccc(N(C)C)cc3)c3ccccc3n2[n+]1C | 11 | -4 | 14 | . | . | .
CN1CCN(C(=O)CCCN2C(=O)/C(=C/c3ccc(Cl)cc3)SC2=S)CC1 | -12 | 6 | 1 | . | -2 | .
O=C(Nc1ccc(F)c(F)c1)c1cc(S(=O)(=O)N2CCN(c3ccccn3)CC2)ccc1F | -6 | -7 | -16 | 1 | -3 | 4.6*
C=CCn1c(NS(=O)(=O)c2ccccc2)c(S(=O)(=O)c2ccc(C)cc2)c2nc3ccccc3nc21 | -1 | 3 | 7 | -2 | . | -2
CCCn1c(SCC(=O)NC2CCCCC2)nnc1C1CC1 | -6 | -6 | 6 | 4 | 1 | 0
Cc1nc2ccccc2c2oc(C(=O)NC3CC3)cc12 | -5 | 3 | 2 | 8.4* | 2 | 0
Cc1onc(-c2ccccc2Cl)c1C(O)c1ccc(F)cc1 (stereo not drawn) | -11 | -1 | -1 | -2 | -1 | -4
COc1ccc(-c2cc(C(=O)OCc3ccccn3)c3ccccc3n2)cc1 | 1 | -3 | -2 | -1 | -7 | 0
CCN(CC(=O)NC(C)C)C(=O)Cc1ccc(C)c(C)c1 | -11 | -1 | -6 | 0 | 3 | -3
O=C(NCc1ccccn1)C1CCN(S(=O)(=O)c2cc(Cl)ccc2Cl)CC1 | -14 | 15 | 13 | -2 | 0 | 1
S=c1[nH]nc(-c2ccco2)n1/N=C/c1cccc(Cl)c1 | -14 | 1 | -5 | 9.1* | -2 | -4
Cc1sc2nc(COC(=O)CNC(=O)c3ccc(C(C)(C)C)cc3)[nH]c(=O)c2c1C | -4 | 2 | -7 | -4 | 0 | 8.6*
SMILES | PvdQ acylase | HKDC1 inh | ATG4B inh | VIM-2 inh | beta cell repl | IMP-1 inh
CCc1cccc(NC(=O)CCS(=O)(=O)c2ccc(Br)cc2)c1 | -11 | 2 | -15 | -1 | 1 | 9.8*
Nc1nc(-c2ccco2)nn1S(=O)(=O)c1ccc(Cl)cc1 | -1 | -5 | 2 | -2 | 3 | -3
Cc1ccc(C)n1-c1ccc(C(=O)NN)cc1 | -11 | -11 | 35 | -3 | 0 | -4
COc1cccc(Cn2c(=O)c3ccccc3n3nc(C)cc23)c1 | -11 | -4 | -5 | 9.1* | 2 | 1
CCCCn1c(=S)[nH]c2c(oc3ccc(Cl)cc32)c1=O | . | . | . | -4 | . | -3
CC(=O)c1cc(O)c2ccccc2c1O | -6 | 44* | 1 | 1 | -7 | -3
CCN(CC)c1nc(C(N)=O)cc(-c2ccccc2)n1 | -8 | 5 | -20 | 1 | 1 | -2
CCCS(=O)(=O)N1CCN(Cc2ccncc2)CC1 | -9 | -10 | 2 | 0 | 2 | 5.1*
O=C(CSc1nnc(CNC(=O)c2cccs2)o1)Nc1cccc(F)c1 | -18 | 0 | -7 | 1 | 3 | 1
CN(/N=C/c1cccnc1)C1=NS(=O)(=O)c2ccccc21 | -10 | -5 | -8 | 5 | . | -3
Nc1nnc(Cc2ccc(Cl)cc2)s1 | -9 | -3 | 7 | -4 | 1 | -6
CCNC(=O)COc1ccc2ccccc2c1 | 35* | 5 | -21 | -1 | -1 | -2
Cc1ccc(CC2CC(=O)N(c3nc4ccccc4n3C)C2=O)cc1 (stereo not drawn) | -9 | -2 | 6 | -2 | -1 | 14*
Cc1cc(C)n2nc(-c3ccc(Cl)cc3)cc2n1 | -13 | -2 | -6 | 0 | -3 | -1
CCCOCC(O)CCc1n[nH]c(=S)n1-c1ccccc1 (stereo not drawn) | 8 | -4 | 2 | 3 | -2 | -1
CSc1nc(N)c2c3c(sc2n1)CN(C)CC3 | 6 | 7 | 1 | 7 | 1 | 0
O=C(CSc1n[nH]c(=O)[nH]c1=O)Nc1ccc(C(=O)O)cc1 | -7 | -1 | -8 | 1 | -2 | 7.7*
NNC(=O)C(Cc1ccccc1)NC(=O)OCc1ccccc1 (stereo not drawn) | -12 | -10 | -2 | -4 | -3 | -3
Cn1cnnc1Sc1ccc(/C=C(\CCC(=O)O)c2nc3ccccc3s2)cc1[N+](=O)[O-] | -13 | -6 | 2 | 4 | -1 | 0
O=C(c1ccccc1)c1ccc(O)cc1O | 1 | 1 | -23 | 7 | 4 | 12*
CC(C)CN=Cc1c(O)c([N+](=O)[O-])cc2oc3c(c12)CCCC3 | 20 | 9 | 22 | -3 | -5 | 10*
Cc1ccc(NC(=O)COC(=O)/C=C/c2c(C)nn(-c3ccc(F)cc3)c2Cl)cc1F | -7 | -2 | 7 | 0 | 0 | 0

Screening data from PubChem BioAssay.
